From ChEMBL document CHEMBL3085648, “Enhancement of kinase selectivity in a potent class of arylamide FMS inhibitors” (Bioorg Med Chem Lett, 2013)
Calls of active or inactive are those of the source. No cut-off for these calls is given here.

Key:
[1] = Metabolic stability in mouse liver microsomes assessed as compound remaining after 10 mins; format: ADME, Microsome; conditions: liver microsomes, read-out: Stability
Method in brief: (§1)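 Compound was incubated with human, mouse or rat liver microsomal preparations. Stability is the percent of compound remaining after 10 min.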

[2] = Metabolic stability in human liver microsomes assessed as compound remaining after 10 mins; format: ADME; conditions: liver microsomes, read-out: Stability; method in brief: as §1
Rattus norvegicus [3] = assay: Toxicity in Sprague-Dawley rat at 40 mg/kg, po bid after 4.5 days; format: organism-based; parameters: dose 40 mg/kg, route oral; conditions: in vivo, 108 h
Method in brief: (§2)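 Female Sprague–Dawley rats (150–200 g) were dosed orally bid for 4 days with vehicle (n = 4) or 10–40 mg/kg (n = 3), as a solution at 6 ml/kg in 20% HPβCD. A final dose was given on day 5 and rats were sacrificed 2 h later. Plasma drug level, body weight versus vehicle controls and blood reticulocytes were assessed.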

Rattus norvegicus [4] = assay: Toxicity in Sprague-Dawley rat assessed as blood reticulocyte level at 40 mg/kg, po bid after 4.5 days; format: organism-based; parameters: dose 40 mg/kg, route oral; conditions: in vivo, 108 h; method in brief: as §2
[5] = Plasma concentration in Sprague-Dawley rat at 10 mg/kg, po bid administered for 5 days measured 2 hrs post last dose; format: ADME, organism-based; parameters: dose 10 mg/kg, route oral; method in brief: as §2
Rattus norvegicus [6] = assay: Toxicity in Sprague-Dawley rat assessed as body weight loss at 40 mg/kg, po bid after 4.5 days relative to vehicle-treated control; format: organism-based; parameters: dose 40 mg/kg, route oral; conditions: in vivo, 108 h; method in brief: as §2
[7] = Metabolic stability in rat liver microsomes assessed as compound remaining after 10 mins; format: ADME; conditions: read-out: Stability; method in brief: as §1
[8] = Plasma concentration in Sprague-Dawley rat at 40 mg/kg, po bid administered for 5 days measured 2 hrs post last dose; format: ADME, organism-based; parameters: dose 40 mg/kg, route oral; method in brief: as §2
Mo7e = assay: Selectivity ratio of IC50 for KIT in human Mo7e cells to IC50 for FMS in mouse BMDM cells; format: cell-based
Method in brief: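 Cellular selectivity was calculated as Mo7e IC50 divided by BMDM IC50. Mo7e IC50 came from SCF-dependent proliferation of Mo7e leukemia cells. BMDM IC50 came from proliferation of murine bone marrow-derived macrophages.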

[9] = biological target: T1, Macrophage colony-stimulating factor 1 receptor (Mus musculus, UniProt P09581); assay: Inhibition of FMS in mouse BMDM cells; format: cell-based
T1 sequence (P09581 whole entry): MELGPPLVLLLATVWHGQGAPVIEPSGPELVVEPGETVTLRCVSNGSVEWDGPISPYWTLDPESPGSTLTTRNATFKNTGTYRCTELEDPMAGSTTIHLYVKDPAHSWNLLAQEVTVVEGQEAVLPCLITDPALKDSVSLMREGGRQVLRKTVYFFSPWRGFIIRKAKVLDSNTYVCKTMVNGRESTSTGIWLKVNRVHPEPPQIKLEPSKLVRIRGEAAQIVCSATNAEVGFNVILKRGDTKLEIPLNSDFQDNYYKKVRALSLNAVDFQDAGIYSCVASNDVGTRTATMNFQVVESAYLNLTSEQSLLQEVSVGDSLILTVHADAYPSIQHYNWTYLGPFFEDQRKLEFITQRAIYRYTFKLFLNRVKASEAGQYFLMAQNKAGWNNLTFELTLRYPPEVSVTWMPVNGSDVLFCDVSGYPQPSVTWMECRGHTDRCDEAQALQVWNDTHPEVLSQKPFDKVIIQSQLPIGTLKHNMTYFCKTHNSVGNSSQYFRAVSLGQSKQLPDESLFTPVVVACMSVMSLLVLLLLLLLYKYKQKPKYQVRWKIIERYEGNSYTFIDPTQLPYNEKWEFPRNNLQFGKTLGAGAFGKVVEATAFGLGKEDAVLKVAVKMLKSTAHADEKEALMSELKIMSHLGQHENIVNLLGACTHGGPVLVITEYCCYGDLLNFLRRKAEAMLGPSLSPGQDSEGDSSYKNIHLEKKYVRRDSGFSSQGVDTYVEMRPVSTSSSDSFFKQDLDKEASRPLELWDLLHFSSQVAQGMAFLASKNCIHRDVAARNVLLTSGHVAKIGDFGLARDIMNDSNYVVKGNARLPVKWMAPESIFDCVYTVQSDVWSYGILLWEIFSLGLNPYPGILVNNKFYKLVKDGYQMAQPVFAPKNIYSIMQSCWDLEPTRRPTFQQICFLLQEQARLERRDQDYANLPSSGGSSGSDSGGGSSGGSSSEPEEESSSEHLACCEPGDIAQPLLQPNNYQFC

[10] = biological target: Mast/stem cell growth factor receptor Kit (Homo sapiens, UniProt P10721); assay: Inhibition of KIT (unknown origin)
Mus musculus [11] = assay: Inhibition of CSF-1-induced c-fos gene expression in mouse spleen at 30 mg/kg, po after 6 hrs; format: functional
Method in brief: (§3)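 In the mouse pharmacodynamic model, compound was given orally. Spleen c-fos mRNA induced by an iv injection of CSF-1 was measured 6 or 8 h after dosing.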

Mus musculus [12] = assay: Inhibition of CSF-1-induced c-fos gene expression in mouse spleen at 40 mg/kg, po after 6 hrs; format: functional; method in brief: as §3
Rattus norvegicus [13] = assay: Antiinflammatory activity in chronic phase of Lewis rat arthritis model assessed as inhibition of SCW-induced ankle swelling at 10 to 40 mg/kg, po bid administered for 14 days; format: functional, organism-based
Method in brief: (§4)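 Female Lewis rats (80–100 g) received streptococcal cell wall material ip on day 0. On day 5, rats with a distinct acute-phase joint swelling response were randomized (n = 7/group). Vehicle, 10 or 40 mg/kg was given orally bid from day 10 (start of chronic phase) for 14 days. Ankle and paw swelling were followed.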

Rattus norvegicus [14] = assay: Antiinflammatory activity in chronic phase of po dosed Lewis rat arthritis model assessed as inhibition of SCW-induced ankle swelling administered as bid for 14 days; format: functional, organism-based; method in brief: as §4

Chain of Mast/stem cell growth factor receptor Kit (P10721 whole entry): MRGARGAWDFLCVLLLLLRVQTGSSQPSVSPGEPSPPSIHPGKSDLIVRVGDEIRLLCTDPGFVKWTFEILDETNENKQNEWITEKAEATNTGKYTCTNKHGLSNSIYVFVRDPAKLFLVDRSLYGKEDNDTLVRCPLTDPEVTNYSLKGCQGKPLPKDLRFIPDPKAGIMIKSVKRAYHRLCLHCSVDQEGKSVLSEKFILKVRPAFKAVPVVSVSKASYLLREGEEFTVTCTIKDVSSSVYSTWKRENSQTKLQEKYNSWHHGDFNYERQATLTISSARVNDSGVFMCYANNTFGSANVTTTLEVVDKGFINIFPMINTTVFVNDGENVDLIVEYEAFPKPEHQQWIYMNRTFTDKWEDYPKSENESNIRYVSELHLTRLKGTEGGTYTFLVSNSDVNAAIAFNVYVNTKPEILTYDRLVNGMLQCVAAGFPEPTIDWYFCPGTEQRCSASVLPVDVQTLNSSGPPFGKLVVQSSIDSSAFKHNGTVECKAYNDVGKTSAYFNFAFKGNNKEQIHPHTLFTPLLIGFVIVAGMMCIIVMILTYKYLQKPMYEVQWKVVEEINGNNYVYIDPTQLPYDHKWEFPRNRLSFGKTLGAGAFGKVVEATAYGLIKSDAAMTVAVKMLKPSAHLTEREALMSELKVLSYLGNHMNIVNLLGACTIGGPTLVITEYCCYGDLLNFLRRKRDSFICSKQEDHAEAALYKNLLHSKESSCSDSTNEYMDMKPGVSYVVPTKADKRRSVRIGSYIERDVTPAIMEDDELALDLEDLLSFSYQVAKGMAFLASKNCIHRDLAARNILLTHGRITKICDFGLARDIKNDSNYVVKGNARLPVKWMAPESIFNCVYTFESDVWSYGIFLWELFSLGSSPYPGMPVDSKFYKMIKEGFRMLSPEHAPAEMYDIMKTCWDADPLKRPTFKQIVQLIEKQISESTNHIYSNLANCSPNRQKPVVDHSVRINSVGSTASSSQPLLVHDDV

CC1(C)CC=C(c2cc(C(C)(C)N3CCN(CCO)CC3)ccc2NC(=O)c2nc(C#N)c[nH]2)CC1
remaining at 10 min [1]: 98% | remaining at 10 min [2]: 110% | Activity (Rattus norvegicus [3]): Non-toxic | Activity (Rattus norvegicus [4]): Non-toxic | concentration at 2 h [5]: 680 nM | Activity (Rattus norvegicus [6]): Non-toxic | remaining at 10 min [7]: 63% | concentration at 2 h [8]: 5160 nM

CN(C)CC(=O)N1CCC(c2ccc(NC(=O)c3nc(C#N)c[nH]3)c(C3=CCCCC3)c2)CC1
Ratio IC50 (Mo7e): 15 | remaining at 10 min [7]: 77%

CN(C)C(=O)c1ccc(NC(=O)c2nc(C#N)c[nH]2)c(C2=CCC(C)(C)CC2)c1
IC50 [9]: 130 nM

CC(C)(O)Cc1ccc(NC(=O)c2nc(C#N)c[nH]2)c(C2=CCCCC2)c1
remaining at 10 min [1]: 61% | remaining at 10 min [2]: 66% | IC50 [9]: 32 nM | remaining at 10 min [7]: 47%

N#Cc1c[nH]c(C(=O)Nc2ccc(CCC(=O)O)cc2C2=CCCCC2)n1
remaining at 10 min [2]: 83% | remaining at 10 min [7]: 19%

N#Cc1cnc(C(=O)Nc2ccc(CCO)cc2C2=CCCCC2)[nH]1
remaining at 10 min [1]: 3% | remaining at 10 min [2]: 7% | IC50 [9]: 40 nM | remaining at 10 min [7]: 3%

CC1(C)CC=C(c2cc(C(C)(C)NCCS(C)(=O)=O)ccc2NC(=O)c2nc(C#N)c[nH]2)CC1
remaining at 10 min [1]: 62% | remaining at 10 min [2]: 93% | remaining at 10 min [7]: 28%

N#Cc1cnc(C(=O)Nc2ccc(Cc3nnn[nH]3)cc2C2=CCCCC2)[nH]1
IC50 [9]: > 300 nM

N#Cc1cnc(C(=O)Nc2ccc(CCS(=O)(=O)NN)cc2C2=CCCCC2)[nH]1
IC50 [9]: 23 nM

CC1(C)CC=C(c2cc(C(C)(C)N3CCOCC3)ccc2NC(=O)c2nc(C#N)c[nH]2)CC1
IC50 [9]: 17 nM

CC1(C)CC=C(c2cc(Cc3nnn[nH]3)ccc2NC(=O)c2ncc(C#N)[nH]2)CC1
IC50 [9]: > 100 nM

CC1(C)CC=C(c2cc(C(C)(C)NCCN3CCOCC3)ccc2NC(=O)c2nc(C#N)c[nH]2)CC1
remaining at 10 min [1]: 62% | remaining at 10 min [2]: 82% | IC50 [10]: 92 nM | inhibition in vivo at 30 mg/kg (Mus musculus [11]): 14% | IC50 [9]: 5.8 nM | remaining at 10 min [7]: 90%

CC1(C)CC=C(c2cc(CC(=O)NCCCO)ccc2NC(=O)c2ncc(C#N)[nH]2)CC1
IC50 [9]: > 100 nM

N#Cc1c[nH]c(C(=O)Nc2ccc(CCS(=O)(=O)N3CCOCC3)cc2C2=CCCCC2)n1
remaining at 10 min [1]: 93% | remaining at 10 min [2]: 118% | remaining at 10 min [7]: 4%

N#Cc1cnc(C(=O)Nc2ccc(S(N)(=O)=O)cc2C2=CCCCC2)[nH]1
IC50 [9]: > 150 nM

CN(C)CCOC(C)(C)c1ccc(NC(=O)c2ncc(C#N)[nH]2)c(C2=CCC(C)(C)CC2)c1
remaining at 10 min [2]: 104% | remaining at 10 min [7]: 39%

CC1(C)CC=C(c2cc(C(C)(C)N3CCN(CCO)CC3)ccc2NC(=O)c2ncc(C#N)[nH]2)CC1
inhibition in vivo at 40 mg/kg (Mus musculus [12]): 78% | Activity (Rattus norvegicus [13]): Active | Activity (Rattus norvegicus [14]): Dose-dependent effect

CN1CCN(C(C)(C)c2ccc(NC(=O)c3ncc(C#N)[nH]3)c(C3=CCC(C)(C)CC3)c2)CC1
inhibition in vivo at 40 mg/kg (Mus musculus [12]): 0% | remaining at 10 min [1]: 110% | remaining at 10 min [2]: 103% | remaining at 10 min [7]: 16%

CC1(C)CC=C(c2cc(CCS(N)(=O)=O)ccc2NC(=O)c2nc(C#N)c[nH]2)CC1
remaining at 10 min [2]: 109% | IC50 [9]: 86 nM | remaining at 10 min [7]: 5%

CC1(C)CC=C(c2cc(CCO)ccc2NC(=O)c2ncc(C#N)[nH]2)CC1
remaining at 10 min [1]: 41% | remaining at 10 min [2]: 74% | IC50 [9]: 18 nM

CC(O)c1ccc(NC(=O)c2ncc(C#N)[nH]2)c(C2=CCC(C)(C)CC2)c1 (stereo not drawn)
IC50 [9]: > 150 nM

N#Cc1cnc(C(=O)Nc2ccc(CCN3CCOCC3)cc2C2=CCCCC2)[nH]1
remaining at 10 min [1]: 2% | remaining at 10 min [2]: 46% | IC50 [9]: 1.8 nM
